The values below come from PubChem BioAssay AID488858 (Broad Institute, 2010).

The structures appear in SMILES notation. Results filed as inconclusive are left out. Activity calls are given as the source filed them.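 How the source made its calls: active means compounds raising caspase signal whose fitted AC50 is at most tenfold their top valid tested dose; inconclusive means flat fit at 30 to 70% activation, or poor fit; inactive means the rest.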

The first assay concerns MEF A1-2A-BIM cells, caspase-3/7 luminescence. As to the kind of experiment: caspase induction in A1-dependent fibroblasts – cell-based, MEF A1-2A-BIM, luminescence, dry powder, set 3, A1 (BCL2A1) inhibitor project, dose response (AID 488858).
Conditions: not given
In a few lines:
(§1)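 Material: A1-dependent A1-2A-BIM mouse embryonic fibroblasts; Quantity: 2500 cells per well; Buffer or medium: RPMI medium with 10% FBS; Dosing: pinned compound dose series; Times: 3 h compound at 37 °C, 1 h reagent at RT; Signal: caspase-3/7 DEVD luminescence.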
What is called AC50 is the concentration at which the activity in the assay is half-maximal. In the case of `O=C(CCl)N=c1sccn1Cc1ccccc1Cl`, the concentration at half-maximal activity (AC50) was 1.06 µM. As to `Cc1cccc(NC(=O)/C(C#N)=C/c2cn(CC(=O)NCc3ccco3)c3ccccc23)c1`, the concentration at half-maximal activity (AC50) was 5.6 µM. Same read-out and setting: the result for `COc1cc(CN2CCN(c3cc(C)ccc3C)CC2)ccc1O` reads 10.6 µM. For the molecule `CCc1nnc(NC(=O)c2nc(S(=O)(=O)Cc3ccccc3)ncc2Cl)s1`, the AC50 is 15.6 µM. The same measure, in the same setting: the result for `Cc1ccc(Sc2c([N+](=O)[O-])c(=O)n(C)c3ccccc23)cc1` reads 21 µM; that for `Cc1c(C=O)c(C=O)c(C)n1Cc1ccccc1`, 6.27 µM.

As to `C=C1[C@@H](C)[C@H]2[C@H](Cc3ccccc3)NC(=O)[C@]23[C@H](OC(C)=O)/C=C/[C@](C)(O)C(=O)[C@@H](C)C/C=C/[C@H]3[C@@H]1O`, the half-maximal activity concentration (AC50) was 1.2 µM. On the same count and under the same terms, to `Cn1c(=NC(=O)CCl)sc2ccccc21` belongs 4 µM; to `COc1ccc(N(C(=O)CCl)C(C(=O)NCCc2ccccc2)c2cccs2)cc1Cl` (centres undefined), 0.236 µM; to `Cc1cc(C(=O)CCl)c(C)n1CCc1ccc(Cl)cc1`, 6.06 µM.

Regarding `Cc1ccc(CS(=O)(=O)c2ncc(Cl)c(C(=O)Nc3nnc(C(C)C)s3)n2)cc1`, the AC50 is 12.3 µM.

As for `Cc1c(CCOC(=O)c2ccc(N3CCOCC3)c([N+](=O)[O-])c2)sc[n+]1CC#N`, the concentration at half-maximal activity (AC50) is 10.7 µM. Turning to `C=C1[C@@H](C)[C@H]2[C@H](Cc3ccccc3)NC(=O)[C@]23OC(=O)/C=C\[C@H](O)CCC[C@@H](C)C/C=C/[C@H]3[C@@H]1O`, the half-maximal activity concentration (AC50) was 2.72 µM.

For `CCSc1nnc(NC(=O)c2nc(S(=O)(=O)Cc3ccc(F)cc3)ncc2Cl)s1`, the AC50 was 14.4 µM. The same measure, in the same setting: the result for `CC(C)(C)n1nc(-c2ccc(Cl)cc2)c2c(N)ncnc21` reads 6.5 µM. Same read-out and setting: the result for `CCOC(=O)CSC1=N/C(=C/c2ccc(-n3cncn3)cc2)C(=O)N1C(C)=O` reads 9.77 µM. Same read-out and setting: to `CC(=O)N[C@H]1[C@H](O[C@H]2CC[C@@]3(C)C(CC[C@]4(C)C3CC=C3[C@@H]5CC(C)(C)CC[C@]5(C(=O)OC5OCC(O)C(O)C5O)C(O)C[C@]34C)C2(C)C)O[C@H](COC2OCC(O)C(OC3OCC(O)C(O)C3O)C2O)[C@@H](O[C@@H]2O[C@@H](C)[C@H](O)[C@@H](O)[C@H]2O[C@@H]2O[C@@H](C)[C@H](O)[C@@H](O)[C@H]2O)[C@@H]1O` (some centres undefined) belongs 9.71 µM; to `CCc1cc2c(=O)c(-c3cnn(-c4ccccc4)c3)c(C)oc2cc1OCC(=O)Nc1cccc(C)c1`, 5.41 µM. For `Nc1nc(F)nc2c1ncn2[C@@H]1O[C@H](CO)[C@@H](O)[C@H]1O`, the concentration at half-maximal activity (AC50) is 2.87 µM.

Regarding `Cc1cccc(CS(=O)(=O)c2ncc(Cl)c(C(=O)Nc3nnc(C(C)C)s3)n2)c1`, the AC50 is 12.6 µM.

In the case of `O=C(Oc1cccc(/C=N/Nc2nc(Nc3ccccc3)nc(N3CCOCC3)n2)c1)c1ccco1`, the concentration at half-maximal activity (AC50) was 4.23 µM.

Turning to `C/C1=C/C(=O)O[C@@H]2C[C@@H](CC[C@H](C)/C=C\CC1)O[C@@](O)(C1CSC(=O)N1)C2` (some centres undefined), the half-maximal activity concentration (AC50) is 0.37 µM.

Tested on in a further assay: not listed separately
The description is as above. The conditions noted are these: MEF A1-2A-BIM cells, caspase-3/7 luminescence; at 150 µM (top of the series). In a few lines:
as §1
For the molecule `COc1cc(/C=C(/C#N)c2nc3ccccc3[nH]2)ccc1OCC(=O)Nc1ccccc1C(C)C`, the caspase activation was 0.201% (inactive). As for `CC(=O)OC(C)(C)/C=C/C(=O)[C@](C)(O)C1[C@H](O)C[C@@]2(C)C3CC=C4C(C[C@H](O)C(=O)C4(C)C)[C@]3(C)C(=O)C[C@]12C` (some centres undefined), the caspase activation is 1.66% (inactive).
